Test results published in ChEMBL document CHEMBL4339192, “De Novo Designed Amphipathic α-Helical Antimicrobial Peptides Incorporating Dab and Dap Residues on the Polar Face To Treat the Gram-Negative Pathogen, Acinetobacter baumannii” (J Med Chem, 2019).
Where a SMILES comes first, the peptide text is derived from it. Bridges are numbered along the chain shown (N, C = ends). [ ]: non-standard residue; d: D form. The star is where a group is joined. X1 = CC[C@H](C)CCCCC(=O)*; Dab = NCC[C@H](N)C(=O)O

Assays:
Type in all cases: functional
Acinetobacter baumannii [1] = test: Antibacterial activity against Acinetobacter baumannii 649 measured after 24 hrs in presence of 25% human serum by microtiter dilution method; details: Acinetobacter baumannii, 649, 24 h
Method in brief: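 Blood strain 649 was tested by MH broth microdilution with and without 25% (v/v) human serum added to the medium. The test used a final inoculum of 5 × 10^5 cfu/mL and incubation at 37 °C. The ratio is the MIC in serum over the MIC in MH alone.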

Acinetobacter baumannii [2] = test: Antibacterial activity against Acinetobacter baumannii 649 measured after 24 hrs by microtiter dilution method; details: Acinetobacter baumannii, 649, 24 h
Method in brief: (§1)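 Broth microdilution in Mueller-Hinton (MH) medium. […] Plates were incubated 24 h at 37 °C. MIC was the lowest peptide concentration that inhibited growth, based on three sets of replicates.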

Acinetobacter baumannii [3] = test: Antibacterial activity against Acinetobacter baumannii isolate 1001611 measured after 24 hrs by microtiter dilution method; details: isolate 1001611, 24 h; method in brief: as §1
Acinetobacter baumannii [4] = test: Antibacterial activity against Acinetobacter baumannii isolate 1021371 measured after 24 hrs by microtiter dilution method; details: isolate 1021371, 24 h; method in brief: as §1
Acinetobacter baumannii [5] = test: Antibacterial activity against Acinetobacter baumannii isolate 952654 measured after 24 hrs by microtiter dilution method; details: isolate 952654, 24 h; method in brief: as §1
Acinetobacter baumannii [6] = test: Antibacterial activity against Acinetobacter baumannii isolate 9383370 measured after 24 hrs by microtiter dilution method; details: isolate 9383370, 24 h; method in brief: as §1
Acinetobacter baumannii [7] = test: Antibacterial activity against Acinetobacter baumannii isolate 961997 measured after 24 hrs by microtiter dilution method; details: isolate 961997, 24 h; method in brief: as §1
Acinetobacter baumannii [8] = test: Antibacterial activity against Acinetobacter baumannii isolate 1002956 measured after 24 hrs by microtiter dilution method; details: isolate 1002956, 24 h; method in brief: as §1
Acinetobacter baumannii [9] = test: Antibacterial activity against Acinetobacter baumannii isolate 977751 measured after 24 hrs by microtiter dilution method; details: isolate 977751, 24 h; method in brief: as §1
Acinetobacter baumannii [10] = test: Antibacterial activity against Acinetobacter baumannii isolate 1035166 measured after 24 hrs by microtiter dilution method; details: isolate 1035166, 24 h; method in brief: as §1
Acinetobacter baumannii [11] = test: Antibacterial activity against Acinetobacter baumannii isolate 1010282 measured after 24 hrs by microtiter dilution method; details: isolate 1010282, 24 h; method in brief: as §1
Acinetobacter baumannii [12] = test: Antibacterial activity against Acinetobacter baumannii isolate 1010245 measured after 24 hrs by microtiter dilution method; details: isolate 1010245, 24 h; method in brief: as §1
Acinetobacter baumannii [13] = test: Antibacterial activity against Acinetobacter baumannii isolate 1017395 measured after 24 hrs by microtiter dilution method; details: isolate 1017395, 24 h; method in brief: as §1
Acinetobacter baumannii [14] = test: Antibacterial activity against Acinetobacter baumannii isolate 968886 measured after 24 hrs by microtiter dilution method; details: isolate 968886, 24 h; method in brief: as §1
Acinetobacter baumannii [15] = test: Antibacterial activity against Acinetobacter baumannii isolate 964304 measured after 24 hrs by microtiter dilution method; details: isolate 964304, 24 h; method in brief: as §1
Acinetobacter baumannii [16] = test: Antibacterial activity against Acinetobacter baumannii isolate 963659 measured after 24 hrs by microtiter dilution method; details: isolate 963659, 24 h; method in brief: as §1
Acinetobacter baumannii [17] = test: Antibacterial activity against Acinetobacter baumannii isolate 1018887 measured after 24 hrs by microtiter dilution method; details: isolate 1018887, 24 h; method in brief: as §1
Acinetobacter baumannii [18] = test: Antibacterial activity against Acinetobacter baumannii isolate 1035794 measured after 24 hrs by microtiter dilution method; details: isolate 1035794, 24 h; method in brief: as §1
Acinetobacter baumannii [19] = test: Antibacterial activity against Acinetobacter baumannii isolate 981650 measured after 24 hrs by microtiter dilution method; details: isolate 981650, 24 h; method in brief: as §1
Acinetobacter baumannii [20] = test: Antibacterial activity against Acinetobacter baumannii isolate 965463 measured after 24 hrs by microtiter dilution method; details: isolate 965463, 24 h; method in brief: as §1
Acinetobacter baumannii [21] = test: Antibacterial activity against polymyxin B/colistin-resistant Acinetobacter baumannii M89963 measured after 24 hrs by microtiter dilution method; details: M89963, 24 h; method in brief: as §1
Acinetobacter baumannii [22] = test: Antibacterial activity against polymyxin B/colistin-resistant Acinetobacter baumannii M89955 measured after 24 hrs by microtiter dilution method; details: M89955, 24 h; method in brief: as §1
Acinetobacter baumannii [23] = test: Antibacterial activity against polymyxin B/colistin-resistant Acinetobacter baumannii M89953 measured after 24 hrs by microtiter dilution method; details: M89953, 24 h; method in brief: as §1
Acinetobacter baumannii [24] = test: Antibacterial activity against polymyxin B/colistin-resistant Acinetobacter baumannii M89952 measured after 24 hrs by microtiter dilution method; details: M89952, 24 h; method in brief: as §1
Acinetobacter baumannii [25] = test: Antibacterial activity against polymyxin B/colistin-resistant Acinetobacter baumannii M89951 measured after 24 hrs by microtiter dilution method; details: M89951, 24 h; method in brief: as §1
Acinetobacter baumannii [26] = test: Antibacterial activity against polymyxin B/colistin-resistant Acinetobacter baumannii M89949 measured after 24 hrs by microtiter dilution method; details: M89949, 24 h; method in brief: as §1
Acinetobacter baumannii [27] = test: Antibacterial activity against polymyxin B/colistin-resistant Acinetobacter baumannii M89941 measured after 24 hrs by microtiter dilution method; details: M89941, 24 h; method in brief: as §1

Measured: MIC

CC(=O)N[C@H](CCCCN)C(=O)N[C@H](CC(C)C)C(=O)N[C@H](CCCCN)C(=O)N[C@H](CO)C(=O)N[C@H](CC(C)C)C(=O)N[C@H](CC(C)C)C(=O)N[C@H](CCCCN)C(=O)N[C@@H](C(=O)N[C@H](CC(C)C)C(=O)N[C@H](CO)C(=O)N[C@H](CCCCN)C(=O)N[C@H](C)C(=O)N[C@H](CCCCN)C(=O)N[C@H](C)C(=O)N[C@H](C)C(=O)N[C@H](CCCCN)C(=O)N[C@H](CC(C)C)C(=O)N[C@H](CCCCN)C(=O)N[C@@H](C(=O)N[C@H](CC(C)C)C(=O)N[C@H](CC(C)C)C(=O)N[C@H](CCCCN)C(=O)N[C@H](C)C(=O)N[C@H](CC(C)C)C(=O)N[C@H](CO)C(=O)N[C@H](CCCCN)C(N)=O)[C@H](C)O)[C@H](C)O (Ac-[dK][dL][dK][dS][dL][dL][dK][dT][dL][dS][dK][dA][dK][dA][dA][dK][dL][dK][dT][dL][dL][dK][dA][dL][dS][dK]-NH2)
0.7 µM: Acinetobacter baumannii [3] | Acinetobacter baumannii [4] | Acinetobacter baumannii [5] | Acinetobacter baumannii [6] | Acinetobacter baumannii [10] | Acinetobacter baumannii [11] | Acinetobacter baumannii [12] | Acinetobacter baumannii [13] | Acinetobacter baumannii [14] | Acinetobacter baumannii [16] | Acinetobacter baumannii [17] | Acinetobacter baumannii [18] | Acinetobacter baumannii [19] | Acinetobacter baumannii [20] | Acinetobacter baumannii [21] | Acinetobacter baumannii [23] | Acinetobacter baumannii [24] | Acinetobacter baumannii [26]
1.4 µM: Acinetobacter baumannii [7] | Acinetobacter baumannii [15]
0.3 µM: Acinetobacter baumannii [1] | Acinetobacter baumannii [2] | Acinetobacter baumannii [8] | Acinetobacter baumannii [9] | Acinetobacter baumannii [22] | Acinetobacter baumannii [25] | Acinetobacter baumannii [27]

CC[C@H](C)CCCCC(=O)N[C@@H](CCN)C(=O)N[C@H](C(=O)N[C@@H](CCN)C(=O)N[C@H]1CCNC(=O)[C@H]([C@@H](C)O)NC(=O)[C@H](CCN)NC(=O)[C@H](CCN)NC(=O)[C@H](CC(C)C)NC(=O)[C@@H](Cc2ccccc2)NC(=O)[C@H](CCN)NC1=O)[C@@H](C)O (X1-[Dab]T[Dab][Dab][Dab][dF]L[Dab][Dab]T; lactam 4-C)
> 25 µM: Acinetobacter baumannii [21] | Acinetobacter baumannii [22] | Acinetobacter baumannii [23] | Acinetobacter baumannii [24] | Acinetobacter baumannii [25] | Acinetobacter baumannii [26] | Acinetobacter baumannii [27]
